Some results are limits rather than exact numbers.

Assay [1] concerns Cavia porcellus. Briefly: Histamine induced lethality, at 60-min pretreatment time when 3 mg/kg compound was administered perorally in guinea pigs. The class given is functional. The conditions noted are these: route oral.
The test system of assay [2] is Cavia porcellus. The assay can be described thus: Histamine induced lethality, at 60-min pretreatment time when 0.3 mg/kg compound was administered perorally in guinea pigs. It is filed as functional. The conditions noted are these: route oral.
Assay [3] concerns the target Histamine H1 receptor (Cavia porcellus) (UniProt P31389). The assay can be described thus: Histamine induced lethality, at 30-min pretreatment time of 3 mg/kg i.p. in guinea pigs. It is filed as functional, organism-based. On the set-up: dose 3 mg/kg. The following applies: at 3 mg/kg.
The test system of assay [4] is Cavia porcellus. The assay can be described thus: Histamine induced lethality, at 30-min pretreatment time when 30 mg/kg compound was administered intra peritoneally in guinea pigs. The class given is functional.
The test system of assay [5] is Cavia porcellus. The assay can be described thus: Histamine induced lethality, at 60-min pretreatment time when 1 mg/kg compound was administered perorally in guinea pigs. The conditions noted are these: route oral. The class given is functional.
Assay [6] has as its target Histamine H1 receptor (Cavia porcellus) (UniProt P31389). The assay can be described thus: Histamine induced lethality, at 60-min pretreatment time of 0.1 mg/kg p.o. in guinea pigs. The following applies: at 0.1 mg/kg. The class given is functional, organism-based. Also noted: dose 0.1 mg/kg.
The species named for assay [7] is Cavia porcellus. The assay can be described thus: Effective dose that protects guinea pigs against histamine induced lethality at 6 hours pretreatment time. It is filed as functional. In outline: (§1)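 Survival at 24 h after challenge was scored as protection. Groups of 5–10 animals per treatment; ED50 was calculated by the Litchfield–Wilcoxon method or by computer probit analysis.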

Assay [8] is filed under the species Cavia porcellus. The assay can be described thus: Effective dose that protects guinea pigs against histamine induced lethality, at 1 hour pretreatment time. It is filed as functional. In outline:
as §1

The next assay deals with Felis catus. The assay can be described thus: The compound dose required to elicit marked cortical slowing and spindling, when administarted intra venously in cats. It is filed as functional. In outline: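 Cats given test compound iv (0.001-20 mg/kg), with spontaneous EEG inspected after each dose for cortical slowing, synchrony and spindle-type activity. The sedative dose was the one producing marked slowing and spindling (synchrony). Values are mean ± SD over the number of experiments per compound.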

Assay [9] relates to Cavia porcellus. Briefly: Histamine induced lethality, at 60-min pretreatment time when 30 mg/kg compound was administered perorally in guinea pigs. It is filed as functional. The following applies: route oral.

Sequence of Histamine H1 receptor (Cavia porcellus) (P31389 whole entry): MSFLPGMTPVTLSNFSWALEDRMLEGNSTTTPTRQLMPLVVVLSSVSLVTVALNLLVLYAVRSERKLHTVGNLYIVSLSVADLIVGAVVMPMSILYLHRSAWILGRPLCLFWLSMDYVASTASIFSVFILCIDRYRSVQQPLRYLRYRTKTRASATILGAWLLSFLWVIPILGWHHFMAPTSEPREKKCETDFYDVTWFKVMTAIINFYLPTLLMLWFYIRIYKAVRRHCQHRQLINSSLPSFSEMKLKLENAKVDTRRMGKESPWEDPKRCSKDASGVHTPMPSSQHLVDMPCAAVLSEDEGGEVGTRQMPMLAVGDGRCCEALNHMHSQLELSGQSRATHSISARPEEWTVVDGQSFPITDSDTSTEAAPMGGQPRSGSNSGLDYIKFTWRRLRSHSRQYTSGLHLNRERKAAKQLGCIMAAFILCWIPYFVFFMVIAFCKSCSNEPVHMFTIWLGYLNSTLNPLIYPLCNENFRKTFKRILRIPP

Take `CNCCC1CN(C)C(=S)c2cc(Cl)cnc2O1` (stereo unspecified): in the assay with Cavia porcellus [1], the survival at 3 mg/kg came out at 100%. In addition, the survival at 0.3 mg/kg with Cavia porcellus [2] is 0%.
In the case of `CN(C)CCC1CN(C)C(=S)c2cc([N+](=O)[O-])ccc2O1` (stereo unspecified), the survival at 3 mg/kg in the assay with Cavia porcellus [1] stood at 67%. Moreover, the survival at 0.3 mg/kg in the assay with Cavia porcellus [2] turned out to be 33%.
With `CN1CCN(CCC2CN(C)C(=S)c3cccnc3O2)CC1` (stereo unspecified), in assay [3], the Survival is 0%. Moreover, the survival at 30 mg/kg in the assay with Cavia porcellus [4] turned out to be 100%.
Turning to `CN(C)CCC1CN(C)C(=O)c2c(Cl)cncc2O1` (stereo unspecified), the survival at 30 mg/kg in the assay with Cavia porcellus [4] was determined as 0%.
For the compound `CN(C)CCC1CN(C)C(=S)c2ccncc2O1` (stereo unspecified), the survival at 0.3 mg/kg in the assay with Cavia porcellus [2] stood at 0%. Moreover, the survival at 1 mg/kg in the assay with Cavia porcellus [5] is 100%.
In the case of `CN(C)CCC1CN(Cc2ccccc2)C(=S)c2cccnc2O1` (stereo unspecified), the survival at 3 mg/kg with Cavia porcellus [1] was 100%. Further, in the assay with Cavia porcellus [5], the survival at 1 mg/kg worked out at 0%.
Turning to `CN(C)CCC1CN(C)C(=O)c2cc(Cl)ccc2O1` (stereo unspecified), the survival at 3 mg/kg in the assay with Cavia porcellus [1] amounted to 40%. Besides, the survival at 0.3 mg/kg with Cavia porcellus [2] came to 0%. In addition, the survival at 1 mg/kg in the assay with Cavia porcellus [5] is 33%.
Regarding `CN(C)CCC1CN(C)C(=O)c2cnc3ccccc3c2O1` (stereo unspecified), the survival at 30 mg/kg with Cavia porcellus [4] amounted to 33%.
Broadly, the ED50 is the midpoint of the dose-response relation. As to `Cc1ccc2c(n1)OC(CCN(C)C)CN(C)C2=S` (stereo unspecified), the Survival in assay [6] worked out at 80%. Also, the ED50 in the assay filed under Cavia porcellus [7] is more than 2 mg/kg; in the assay listed under Cavia porcellus [8] it was 0.06 mg/kg. The survival at 0.3 mg/kg in the assay on Cavia porcellus [2] was determined as 100%.
As for `CN(C)CCC1CN(C)C(=O)c2cccnc2O1` (stereo unspecified), the survival at 3 mg/kg in the assay with Cavia porcellus [1] came out at 100%. Besides, the survival at 1 mg/kg in the assay with Cavia porcellus [5] was found to be 20%. For the same compound, the ED50 in the assay listed under Cavia porcellus [8] was 1.05 mg/kg.
For the compound `CC(CN(C)C)C1CN(C)C(=O)c2cccnc2O1` (stereo unspecified), in assay [3], the Survival came out at 0%. For the same compound, the survival at 30 mg/kg in the assay on Cavia porcellus [4] stood at 67%.
The like results for `CCCCN(CCCC)CCC1CN(C)C(=S)c2cccnc2O1` (stereo unspecified) were, in that order, 33% and 100%.
With `CN(C)CCC1CN(C)C(=S)c2cc(Cl)ccc2O1` (stereo unspecified), the Dose in the assay on Felis catus amounted to 10 mg/kg. Further, the survival at 3 mg/kg in the assay with Cavia porcellus [1] amounted to 100%. Besides, in the assay on Cavia porcellus [5], the survival at 1 mg/kg amounted to 33%.
In the case of `CN1CC(CCNC2CCC2)Oc2ncccc2C1=S` (stereo unspecified), the survival at 30 mg/kg in the assay with Cavia porcellus [4] was determined as 0%.
For the compound `CN1CC(CCN2CCC2)Oc2ncc(Br)cc2C1=S` (stereo unspecified), the Survival in [6] stood at 60%. The survival at 3 mg/kg in the assay with Cavia porcellus [1] worked out at 100%. Besides, the values for the ED50 in the assay listed under Cavia porcellus [7] and in the assay listed under Cavia porcellus [8] were 0.1 mg/kg and 0.09 mg/kg, respectively. In addition, the survival at 1 mg/kg in the assay with Cavia porcellus [5] was 60%.
`CN(CCC1CN(C)C(=S)c2cc(Cl)cnc2O1)Cc1ccccc1` (stereo unspecified): the survival at 3 mg/kg in the assay with Cavia porcellus [1] worked out at 100%. Further, the survival at 0.3 mg/kg in the assay on Cavia porcellus [2] stood at 60%. The ED50 in the assay filed under Cavia porcellus [8] turned out to be 0.9 mg/kg.
With `CN1CC(CCN)Oc2ncccc2C1=S` (stereo unspecified), the survival at 30 mg/kg with Cavia porcellus [9] is 0%.
As to `CN(C)CCC1CN(C)C(=O)c2cnc3cc(C(F)(F)F)ccc3c2O1` (stereo unspecified), in assay [3], the Survival was 0%. The survival at 30 mg/kg with Cavia porcellus [4] amounted to 100%.
As to `CN(C)CCOc1ncccc1C(=S)N(C)C`, the survival at 30 mg/kg with Cavia porcellus [4] stood at 0%.
With `CN(C)CCC1(C)CN(C)C(=S)c2cccnc2O1` (stereo unspecified), in assay [6], the Survival was 40%. For the same compound, the ED50 is 6 mg/kg in the assay filed under Cavia porcellus [7] and 0.12 mg/kg in the assay filed under Cavia porcellus [8]. In addition, the survival at 0.3 mg/kg in the assay on Cavia porcellus [2] was determined as 67%. For the same compound, in the assay on Cavia porcellus [5], the survival at 1 mg/kg is 100%.
For `CC(CN(C)C)C1CN(C)C(=S)c2cccnc2O1` (stereo unspecified), in assay [3], the Survival came out at 0%. Besides, the survival at 30 mg/kg in the assay with Cavia porcellus [4] is 100%.
As for `CN1CC(CCN2CCC2)Oc2ccc(C(F)(F)F)cc2C1=S` (stereo unspecified), in the assay with Cavia porcellus [9], the survival at 30 mg/kg amounted to 100%. For the same compound, the survival at 3 mg/kg with Cavia porcellus [1] was 33%.
For the compound `CN(C)CCC1CN(C)C(=O)c2cc(Cl)cnc2O1` (stereo unspecified), the ED50 in the assay filed under Cavia porcellus [7] was 28 mg/kg; in the assay filed under Cavia porcellus [8] it was 0.3 mg/kg. Moreover, the survival at 0.3 mg/kg in the assay with Cavia porcellus [2] was 33%. Besides, the survival at 1 mg/kg in the assay on Cavia porcellus [5] came out at 100%.
For `CN1CC(CCn2ccnc2)Oc2ncccc2C1=S` (stereo unspecified), the Survival in [3] stood at 0%. Further, the survival at 30 mg/kg in the assay with Cavia porcellus [4] came to 100%.
Take `CN1CC(CCN2CCOCC2)Oc2ccccc2C1=S` (stereo unspecified): the survival at 30 mg/kg in the assay on Cavia porcellus [4] stood at 50%.
Regarding `Cc1nc2c(cc1Cl)C(=S)N(C)CC(CCN(C)C)O2` (stereo unspecified), the Survival in assay [6] was 67%. For the same compound, the survival at 0.3 mg/kg in the assay with Cavia porcellus [2] was 67%.
With `CN(C)CCC1CN(C)C(=O)c2ccccc2O1` (stereo unspecified), the survival at 30 mg/kg in the assay with Cavia porcellus [4] worked out at 62%.
With `CCN(CC)CCC1CN(C)C(=S)c2cccnc2O1` (stereo unspecified), the survival at 3 mg/kg with Cavia porcellus [1] stood at 67%. For the same compound, the survival at 1 mg/kg in the assay on Cavia porcellus [5] turned out to be 33%.
The like results for `CN(C)CCC1CNC(=O)c2cccnc2O1` (stereo unspecified) were, in that order, 67% and 0%.
On the same counts, the results for `CN(CCC1CN(C)C(=S)c2cc(Br)cnc2O1)Cc1ccccc1` (stereo unspecified) are 100% and 0%.
`Cc1nc2c(cc1Cl)C(=S)N(C)CC(CCN1CCC1)O2` (stereo unspecified): in [6], the Survival stood at 67%. The survival at 0.3 mg/kg with Cavia porcellus [2] turned out to be 67%.
Consider `CN1CC(CCCN)Oc2ncccc2C1=S` (stereo unspecified), for which, in the assay on Cavia porcellus [4], the survival at 30 mg/kg was found to be 67%.
The same measure, in the same setting: with `CN1CC(CCN(Cc2ccccc2)Cc2ccccc2)Oc2ncccc2C1=S` (stereo unspecified) the figure was 0%.

The record behind these values is ChEMBL document CHEMBL1124606, “Benzo- and pyrido-1,4-oxazepin-5-ones and -thiones: synthesis and structure-activity relationships of a new series of H1 antihistamines” (1989).
